Experimental data taken from ChEMBL document CHEMBL4376902, “CN128: A New Orally Active Hydroxypyridinone Iron Chelator” (J Med Chem, 2020).
Activity calls are given as the source filed them. No cut-off for these calls is given here.

Assays:
[1] = Cmax in Sprague-Dawley rat at 150 umol/kg, po measured up to 1440 mins by LC/MS/MS analysis; assay type: ADME, organism-based; set-up: dose 150 umol/kg, route oral; conditions: in vivo
Rattus norvegicus [2] = experiment: Iron scavenging activity in 59Fe-ferritin-loaded rat assessed as iron mobilization level at 150 umol/kg, po dosed 1 hr after 59Fe-ferritin injection and measured 24 hrs after 59Fe-ferritin injection by gamma counting method relative to control; assay type: functional, organism-based
Method in brief: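 Male SD rats, 300 g, fasted overnight, given about 1 μC 59Fe-ferritin i.v. under isoflurane. Chelator gavaged 1 h later, then rats housed in metabolic cages; food returned 1 h after dosing. Killed 24 h after 59Fe-ferritin. Urine, faeces, liver and gut gamma-counted. 8 rats per condition.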

Cytochrome P450 3A4 = Cytochrome P450 3A4 (Homo sapiens, UniProt P08684); experiment: Inhibition of CYP3A4 in human liver microsomes; assay type: ADME
Mus musculus [3] = experiment: Toxicity in mouse assessed as reduction in erythrocyte population at 200 mg/kg, po dosed once daily for 2 months as 5 days per week schedule; conditions: in vivo, 120 h
[4] = Toxicity in Sprague-Dawley rat assessed as induction of mortality at 200 mg/kg, po dosed once daily for 2 months as 5 days per week schedule; assay type: organism-based; conditions: in vivo, 120 h
[5] = Drug level in rat liver at 150 umol/kg, po measured measured up to 6 hrs by LC-MS/MS analysis; assay type: ADME, organism-based; conditions: in vivo
Method in brief: (§1)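 Single oral dose of 150 μmol/kg to SD rats, half male and half female, n=6 per group. Rats decapitated at 10 min, 30 min, 2 h and 6 h. Tissues dissected, saline-washed, weighed and homogenised in acetonitrile/water 1:9 (125 mg/mL). Drug level measured against plasma; mean ± SE.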

Rattus norvegicus [6] = experiment: Iron scavenging activity in iron-overloaded rat assessed as iron removal efficacy at 75 to 1200 umol/kg, po; assay type: functional, organism-based
Method in brief: (§2)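 Male SD rats (300 g), fasted overnight, given about 1 μC 59Fe-ferritin i.v. under isoflurane; chelator by oral gavage 1 h later; doses 75, 150, 300, 600 and 1200 μmol/kg. Rats housed in metabolic cages, food returned 1 h post-dose; killed 24 h after ferritin injection. Urine, faeces, liver and gut gamma-counted. Iron removal expressed as % efficacy.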

[7] = Acid dissociation constant, pKa1 of the compound over pH 1.8 to 11.0 by spectrophotometric titration method; assay type: physicochemical
Method in brief: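 Automated spectrophotometric titration with 0.1 M KOH in 0.1 pH-unit steps. Reading accepted as stable when drift was <0.01 pH unit after a 1.5 min incubation. 10 mm path length cuvette. Spectra fitted by computer to obtain the pKa values.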

[8] = Ratio of drug level in liver to plasma in rat at 150 umol/kg, po measured within 10 mins by LC-MS/MS analysis; assay type: ADME, organism-based; conditions: liver and plasma
Method in brief: (§3)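 SD rats (half male, half female, n = 6 per group) given a single oral 150 μmol/kg dose. Killed at 10 min, 30 min, 2 h or 6 h; tissues washed in saline, weighed and homogenised in acetonitrile/water 1:9 (125 mg/mL). Tissue levels compared with plasma.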

Mus musculus [9] = experiment: Toxicity in mouse assessed as reduction in total white cell counts at 200 mg/kg, po dosed once daily for 2 months as 5 days per week schedule; conditions: in vivo, 120 h
Mus musculus [10] = experiment: Toxicity in mouse assessed as increase in reticulocyte population at 200 mg/kg, po dosed once daily for 2 months as 5 days per week schedule; conditions: in vivo, 120 h
Cytochrome P450 3A5 = Cytochrome P450 3A5 (Homo sapiens, UniProt P20815); experiment: Inhibition of CYP3A5 in human liver microsomes; assay type: ADME
[11] = Ratio of drug level in kidney to plasma in rat at 150 umol/kg, po measured within 10 mins by LC-MS/MS analysis; assay type: ADME, organism-based; conditions: kidney and plasma; method in brief: as §3
[12] = Ratio of drug level in adrenal gland to plasma in rat at 150 umol/kg, po measured within 10 mins by LC-MS/MS analysis; assay type: ADME, organism-based; conditions: adrenal gland and plasma; method in brief: as §3
[13] = Toxicity in iron-overloaded rat assessed as induction of mortality at 75 to 1200 umol/kg, po; conditions: in vivo
[14] = AUC (0 to infinity) in Sprague-Dawley rat at 600 umol/kg, po measured up to 1440 mins by LC/MS/MS analysis; assay type: ADME, organism-based; set-up: dose 600 umol/kg, time infinity, route oral; conditions: in vivo, 24 h
[15] = Binding affinity to Fe3+ ion assessed as affinity constant by spectrophotometric titration method
Method in brief: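 Automated spectrophotometric titration with 0.1 M KOH in 0.1 pH steps, 3 min equilibration per step, 50 mm cuvette, iron complexes at ca. 40 µM. Titrated in competition with metal hydrolysis species up to pH 12.0. Hydrolysis constants taken from critical compilations. Iron spectra fitted over 400–700 nm.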

[16] = Apparent volume of distribution in Sprague-Dawley rat at 75 umol/kg, po measured up to 1440 mins by LC/MS/MS analysis; assay type: ADME, organism-based; conditions: in vivo, 24 h
Rattus norvegicus [17] = experiment: Iron scavenging activity in iron-overloaded rat assessed as iron removal efficacy at 75 to 1200 umol/kg, po relative to control; assay type: functional; method in brief: as §2
Cytochrome P450 2D6 = Cytochrome P450 2D6 (Homo sapiens, UniProt P10635); experiment: Inhibition of CYP2D6 in human liver microsomes; assay type: ADME
Cytochrome P450 2C9 = Cytochrome P450 2C9 (Homo sapiens, UniProt P11712); experiment: Inhibition of CYP2C9 in human liver microsomes; assay type: ADME
[18] = AUC (0 to infinity) in Sprague-Dawley rat at 150 umol/kg, po measured up to 1440 mins by LC/MS/MS analysis; assay type: ADME, organism-based; set-up: dose 150 umol/kg, route oral, time infinity; conditions: in vivo, 24 h
[19] = Drug level in rat stomach at 150 umol/kg, po measured measured up to 6 hrs by LC-MS/MS analysis; assay type: ADME, organism-based; conditions: in vivo; method in brief: as §1
[20] = Apparent clearance in Sprague-Dawley rat at 300 umol/kg, po measured up to 1440 mins by LC/MS/MS analysis; assay type: ADME, organism-based; conditions: in vivo, read-out: CL(app) (converted)
[21] = Binding affinity to Zn2+ ion assessed as affinity constant by spectrophotometric titration method
Mus musculus [22] = experiment: Toxicity in mouse assessed as reduction in neutrophils counts at 200 mg/kg, po dosed once daily for 2 months as 5 days per week schedule; conditions: in vivo, 120 h
[23] = Cmax in Sprague-Dawley rat at 75 umol/kg, po measured up to 1440 mins by LC/MS/MS analysis; assay type: ADME, organism-based; set-up: dose 75 umol/kg, route oral; conditions: in vivo
[24] = Drug metabolism in rat bile assessed as (2S,3S,4S,5R,6R)-3,4,5-trihydroxy-6-[(2R)-2-(3-hydroxy-2-methyl-4-oxo-1-pyridyl)-3-phenylpropoxy]tetrahydropyran-2-carboxylic acid/(2S,3S,4S,5R,6S)-6-[[1-[(1R)-1-benzyl-2-hydroxyethyl]-2-methyl-4-oxo-3-pyridyl]oxy]-3,4,5-trihydroxy-tetrahydropyran-2-carboxylic acid ratio formation at 150 umol/kg, po measured over 8 hrs by LC/TOF/MS/MS analysis; assay type: ADME, organism-based; conditions: in vivo
Method in brief: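 Bile collected from rats after an oral dose of 150 μmol/kg. Metabolites characterised by β-glucuronidase hydrolysis and LC-TOFMS/MS. M2/M1 ratio followed over 8 h.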

Chain of Cytochrome P450 3A4 (P08684 whole entry): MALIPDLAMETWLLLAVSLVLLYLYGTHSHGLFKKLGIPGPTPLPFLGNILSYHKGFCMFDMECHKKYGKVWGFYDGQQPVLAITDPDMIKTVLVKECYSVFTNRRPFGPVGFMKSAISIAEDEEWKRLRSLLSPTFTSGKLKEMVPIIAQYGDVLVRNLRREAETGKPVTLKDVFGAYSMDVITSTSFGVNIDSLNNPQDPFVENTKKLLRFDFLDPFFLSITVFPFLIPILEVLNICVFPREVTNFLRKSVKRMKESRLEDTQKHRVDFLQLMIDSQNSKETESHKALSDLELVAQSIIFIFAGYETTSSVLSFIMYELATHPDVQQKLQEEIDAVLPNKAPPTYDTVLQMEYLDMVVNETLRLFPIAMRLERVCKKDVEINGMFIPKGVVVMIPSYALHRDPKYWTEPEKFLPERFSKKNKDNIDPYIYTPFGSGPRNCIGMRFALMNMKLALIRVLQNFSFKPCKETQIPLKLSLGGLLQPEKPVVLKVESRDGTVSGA
Chain of Cytochrome P450 3A5 (P20815 whole entry): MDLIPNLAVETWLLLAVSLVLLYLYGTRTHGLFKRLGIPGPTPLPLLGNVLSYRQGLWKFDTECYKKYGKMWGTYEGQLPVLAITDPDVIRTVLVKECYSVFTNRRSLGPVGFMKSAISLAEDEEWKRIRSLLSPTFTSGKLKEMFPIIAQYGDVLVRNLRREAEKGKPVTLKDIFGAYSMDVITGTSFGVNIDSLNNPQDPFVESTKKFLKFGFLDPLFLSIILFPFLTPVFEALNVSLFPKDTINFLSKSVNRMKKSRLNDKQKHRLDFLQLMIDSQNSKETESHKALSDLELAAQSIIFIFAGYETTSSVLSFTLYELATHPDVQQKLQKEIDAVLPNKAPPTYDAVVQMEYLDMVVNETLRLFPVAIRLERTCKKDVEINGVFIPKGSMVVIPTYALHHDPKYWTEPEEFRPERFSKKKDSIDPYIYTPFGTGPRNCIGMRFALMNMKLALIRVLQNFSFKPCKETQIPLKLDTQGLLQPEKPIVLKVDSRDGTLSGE
Chain of Cytochrome P450 2D6 (P10635 whole entry): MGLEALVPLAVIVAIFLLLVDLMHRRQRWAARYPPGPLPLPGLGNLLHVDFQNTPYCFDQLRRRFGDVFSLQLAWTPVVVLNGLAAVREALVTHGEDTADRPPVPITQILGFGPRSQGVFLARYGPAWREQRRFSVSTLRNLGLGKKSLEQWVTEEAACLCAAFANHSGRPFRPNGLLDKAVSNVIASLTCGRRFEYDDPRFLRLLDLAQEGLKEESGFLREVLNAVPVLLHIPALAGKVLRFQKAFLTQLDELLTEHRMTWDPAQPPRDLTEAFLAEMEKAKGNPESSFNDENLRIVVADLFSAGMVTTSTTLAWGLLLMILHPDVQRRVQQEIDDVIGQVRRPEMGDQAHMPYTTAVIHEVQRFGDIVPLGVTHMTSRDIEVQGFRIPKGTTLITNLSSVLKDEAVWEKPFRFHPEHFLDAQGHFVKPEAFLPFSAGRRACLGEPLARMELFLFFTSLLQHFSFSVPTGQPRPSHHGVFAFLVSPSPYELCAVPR
Chain of Cytochrome P450 2C9 (P11712 whole entry): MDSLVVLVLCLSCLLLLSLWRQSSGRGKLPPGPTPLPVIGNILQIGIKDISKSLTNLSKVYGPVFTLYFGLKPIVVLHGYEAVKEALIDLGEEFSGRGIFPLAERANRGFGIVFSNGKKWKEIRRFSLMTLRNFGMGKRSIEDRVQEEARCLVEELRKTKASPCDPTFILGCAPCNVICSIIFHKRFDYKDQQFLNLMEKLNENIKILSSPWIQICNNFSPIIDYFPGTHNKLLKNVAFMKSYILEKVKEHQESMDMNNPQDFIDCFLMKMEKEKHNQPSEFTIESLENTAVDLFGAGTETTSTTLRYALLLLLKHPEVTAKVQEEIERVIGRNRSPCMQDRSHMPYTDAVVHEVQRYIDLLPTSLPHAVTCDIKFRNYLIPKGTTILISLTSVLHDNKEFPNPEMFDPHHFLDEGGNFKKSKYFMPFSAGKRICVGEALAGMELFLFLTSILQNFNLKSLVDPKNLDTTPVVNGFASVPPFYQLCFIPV

Cc1c(O)c(O)cc[n+]1[C@@H](CO)Cc1ccccc1.[Cl-]
Cmax [1]: 19.9 µg/mL | Activity (Rattus norvegicus [2]): Active | IC50 (Cytochrome P450 3A4): > 200 µM | Activity (Mus musculus [3]): Non-Toxic | Activity [4]: Non-Toxic | Drug uptake [5]: Not Active | Activity (Rattus norvegicus [6]): Dose-dependent effect | pKa [7]: 3.26 | Kp at 10 min [8]: 3.3 to 8.8 | Activity (Mus musculus [9]): Non-Toxic | Activity (Mus musculus [10]): Non-Toxic | IC50 (Cytochrome P450 3A5): > 200 µM | Kp at 10 min [11]: 3.3 to 8.8 | Kp at 10 min [12]: 3.3 to 8.8 | Activity [13]: Non-Toxic | AUC [14]: 181 µg·h/mL | K [15]: 19.8 pM | log K [15]: 14.8 | Vz [16]: 7.6 L/kg | Activity (Rattus norvegicus [17]): 3.6 - 48.5% | IC50 (Cytochrome P450 2D6): > 200 µM | IC50 (Cytochrome P450 2C9): > 200 µM | AUC [18]: 37.7 µg·h/mL | Drug uptake [19]: Not Active | CL/F [20]: 0.92 L/h/kg | K [21]: 6.15 pM | log K [21]: 7.05 | Activity (Mus musculus [22]): Non-Toxic | Cmax [23]: 8.67 µg/mL | Ratio [24]: 2.3 to 6.9
